# Test results as given in ChEMBL document CHEMBL1155063 (Bioorg Med Chem, 2008).
# Assays:
# [1] = Cell viability of human H1299 cells at 1 uM after 48 hrs by MTT assay relative to control; settings: NCI-H1299, 48 h
# [2] = Cytotoxicity against human TERT immortalized BJ1 cells at 1 uM after 48 hrs by MTT assay relative to control; assay type: cell-based, BJ
# Procedure, shortened: (§1)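 hTERT-immortalized BJ1 fibroblasts were grown in DMEM with 10% FCS, 1 mM pyruvate and 4 mM […]. Cells (about 2 × 10^3 per well) were seeded and held 24 h at 37 °C. Compounds were freshly dissolved in DMSO, diluted into medium and left on the cells 48 h. MTT was added for 4 h, then SDS/DMF lysis buffer for 16 h. Absorbance was read at 550 nm and expressed relative to untreated cells (100%).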
# [3] = biological target: T1, Telomerase reverse transcriptase (Homo sapiens, UniProt O14746); assay: Effect on human TERT expressed in H1299 cells at 100 uM after 24 hrs by SEAP assay relative to control
# T1 sequence (O14746 whole entry): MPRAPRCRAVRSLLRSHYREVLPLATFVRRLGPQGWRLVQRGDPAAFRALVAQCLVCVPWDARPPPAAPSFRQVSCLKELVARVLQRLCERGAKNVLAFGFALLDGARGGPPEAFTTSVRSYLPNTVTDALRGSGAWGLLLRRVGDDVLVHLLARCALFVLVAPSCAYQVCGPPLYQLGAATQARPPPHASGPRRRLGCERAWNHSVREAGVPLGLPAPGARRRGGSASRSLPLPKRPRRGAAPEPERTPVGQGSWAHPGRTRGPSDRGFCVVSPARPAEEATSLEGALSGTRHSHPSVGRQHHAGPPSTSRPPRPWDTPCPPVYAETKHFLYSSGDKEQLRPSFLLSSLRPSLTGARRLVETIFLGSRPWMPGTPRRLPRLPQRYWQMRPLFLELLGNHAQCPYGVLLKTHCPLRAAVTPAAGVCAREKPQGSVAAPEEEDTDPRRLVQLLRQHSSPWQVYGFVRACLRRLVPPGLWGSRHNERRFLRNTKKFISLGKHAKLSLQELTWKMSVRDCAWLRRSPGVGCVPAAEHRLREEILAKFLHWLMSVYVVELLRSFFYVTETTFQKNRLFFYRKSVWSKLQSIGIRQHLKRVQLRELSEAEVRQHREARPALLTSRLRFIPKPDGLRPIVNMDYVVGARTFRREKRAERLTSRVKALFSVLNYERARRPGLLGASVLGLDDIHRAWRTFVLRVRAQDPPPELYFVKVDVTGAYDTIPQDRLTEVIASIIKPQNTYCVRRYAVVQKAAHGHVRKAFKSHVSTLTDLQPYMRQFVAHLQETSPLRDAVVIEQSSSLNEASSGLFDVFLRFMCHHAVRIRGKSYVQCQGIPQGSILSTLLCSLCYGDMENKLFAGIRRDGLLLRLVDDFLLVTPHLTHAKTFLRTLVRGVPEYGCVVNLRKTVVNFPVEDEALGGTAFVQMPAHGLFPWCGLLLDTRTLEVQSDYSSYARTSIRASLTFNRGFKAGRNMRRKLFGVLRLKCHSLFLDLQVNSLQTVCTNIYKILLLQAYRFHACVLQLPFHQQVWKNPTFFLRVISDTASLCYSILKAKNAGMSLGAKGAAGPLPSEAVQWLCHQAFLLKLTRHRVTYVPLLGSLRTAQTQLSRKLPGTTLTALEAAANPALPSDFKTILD
# [4] = biological target: T1, Telomerase reverse transcriptase; assay: Effect on human TERT expressed in BJ1 cells at 10 uM after 24 hrs by SEAP assay relative to control; settings: BJ
# [5] = Cytotoxicity against human H1299 cells at 100 uM after 48 hrs by MTT assay realtive to control; assay type: functional; settings: NCI-H1299, 48 h
# Procedure, shortened: (§2)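 H1299 non-small-cell lung cells were kept in RPMI 1640 with 10% FBS and penicillin/streptomycin at 37 °C under 5% CO2. About 2 × 10^3 cells per well were pre-incubated for 24 h. Compound was added from freshly made DMSO solution diluted in complete medium and left for 48 h. MTT was then added for 4 h at 37 °C, followed by 20% SDS/50% DMF lysis buffer for 16 h at 37 °C, and absorbance read at 550 nm.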
# [6] = biological target: T1, Telomerase reverse transcriptase; assay: Effect on human TERT expressed in BJ1 cells at 1 uM after 24 hrs by SEAP assay realtive to control; settings: BJ
# [7] = Cytotoxicity against human TERT immortalized BJ1 cells at 10 uM after 48 hrs by MTT assay relative to control; assay type: cell-based, BJ
# Procedure, shortened: as §1
# [8] = biological target: T1, Telomerase reverse transcriptase; assay: Effect on human TERT expressed in H1299 cells at 10 uM after 24 hrs by SEAP assay relative to control
# [9] = biological target: T1, Telomerase reverse transcriptase; assay: Effect on human TERT expressed in H1299 cells at 1 uM after 24 hrs by SEAP assay relative to control
# [10] = biological target: T1, Telomerase reverse transcriptase; assay: Effect on human TERT expressed in BJ1 cells at 100 uM after 24 hrs by SEAP assay relative to control; settings: BJ
# [11] = Cytotoxicity against human H1299 cells at 10 uM after 48 hrs by MTT assay realtive to control; assay type: functional; settings: NCI-H1299, 48 h
# Procedure, shortened: as §2
# [12] = Cytotoxicity against human TERT immortalized BJ1 cells at 100 uM after 48 hrs by MTT assay relative to control; assay type: cell-based, BJ
# Procedure, shortened: as §1
Structure (SMILES),residual activity [3] [%],residual activity [4] [%],residual activity [6] [%],residual activity [8] [%],residual activity [9] [%],residual activity [10] [%],cell viability at 1 µM [1] [%],"viability at 48 h, 1 µM [2] [%]",viability at 100 µM [5] [%],"viability at 48 h, 10 µM [7] [%]",viability at 10 µM [11] [%],"viability at 48 h, 100 µM [12] [%]"
Nc1ccc2c(c1)C(=O)c1cc(N)ccc1C2=O,63,–,–,75,87,–,90,95,65,83,80,80
O=C(CCc1ccccc1)Nc1ccc2c(c1)C(=O)c1cc(NC(=O)CCc3ccccc3)ccc1C2=O,61,92,74,79,89,43,102,89,76,44,94,44
O=C1c2ccc(NC(=O)C3CCCCC3)cc2C(=O)c2cc(NC(=O)C3CCCCC3)ccc21,80,14,14,93,96,22,90,87,52,76,63,64
CN1CCN(CC(=O)Nc2ccc3c(c2)C(=O)c2cc(NC(=O)CN4CCN(C)CC4)ccc2C3=O)CC1,23,68,61,50,76,97,90,86,37,69,71,47
O=C(CN1CCNCC1)Nc1ccc2c(c1)C(=O)c1cc(NC(=O)CN3CCNCC3)ccc1C2=O,60,–,–,72,89,–,88,88,88,85,85,76
CN1CCN(CCC(=O)Nc2ccc3c(c2)C(=O)c2cc(NC(=O)CCN4CCN(C)CC4)ccc2C3=O)CC1,21,138,–,52,75,–,95,95,39,80,80,61
CCN(CC)CC(=O)Nc1ccc2c(c1)C(=O)c1cc(NC(=O)CN(CC)CC)ccc1C2=O,37,131,26,61,90,116,101,116,25,67,47,50
O=C(Nc1ccc2c(c1)C(=O)c1cc(NC(=O)c3ccccc3)ccc1C2=O)c1ccccc1,85,72,–,92,104,36,71,92,41,85,47,97
O=C(CN1CCCC1)Nc1ccc2c(c1)C(=O)c1cc(NC(=O)CN3CCCC3)ccc1C2=O,30,–,–,48,88,–,99,99,23,60,52,39

# The next lines start with results.
residual activity [3] [%],residual activity [4] [%],residual activity [6] [%],residual activity [8] [%],residual activity [9] [%],residual activity [10] [%],Structure (SMILES),cell viability at 1 µM [1] [%],"viability at 48 h, 1 µM [2] [%]",viability at 100 µM [5] [%],"viability at 48 h, 10 µM [7] [%]",viability at 10 µM [11] [%],"viability at 48 h, 100 µM [12] [%]"
34,41,90,35,60,17,CCNCC(=O)Nc1ccc2c(c1)C(=O)c1cc(NC(=O)CNCC)ccc1C2=O,52,72,3,56,24,37
85,64,78,95,90,51,CCC(=O)Nc1ccc2c(c1)C(=O)c1cc(NC(=O)CC)ccc1C2=O,70,77,35,57,38,48
21,55,79,28,73,45,CC(C)NCC(=O)Nc1ccc2c(c1)C(=O)c1cc(NC(=O)CNC(C)C)ccc1C2=O,78,89,6,41,26,39
26,44,83,38,73,40,CC(C)CNCC(=O)Nc1ccc2c(c1)C(=O)c1cc(NC(=O)CNCC(C)C)ccc1C2=O,108,107,11,37,39,39
36,69,–,40,72,135,O=C(CCl)Nc1ccc2c(c1)C(=O)c1cc(NC(=O)CCl)ccc1C2=O,58,105,1,89,5,88
83,–,–,83,90,–,CCCC(=O)Nc1ccc2c(c1)C(=O)c1cc(NC(=O)CCC)ccc1C2=O,93,84,40,51,59,50
87,–,–,94,94,–,O=C(CCCl)Nc1ccc2c(c1)C(=O)c1cc(NC(=O)CCCl)ccc1C2=O,77,77,29,65,44,39
22,95,88,33,56,111,CCCCNCCC(=O)Nc1ccc2c(c1)C(=O)c1cc(NC(=O)CCNCCCC)ccc1C2=O,82,80,14,70,52,40
20,24,27,26,77,80,CCCCNCC(=O)Nc1ccc2c(c1)C(=O)c1cc(NC(=O)CNCCCC)ccc1C2=O,91,103,15,41,17,43
24,–,–,44,73,–,CCCNCC(=O)Nc1ccc2c(c1)C(=O)c1cc(NC(=O)CNCCC)ccc1C2=O,89,96,14,44,54,42
